From the M2OR odorant receptor database

How the values were obtained:
Conditions in all cases: stereoisomer not certain
OR51B5 (Homo sapiens) = target: T1, OR51B5 (Homo sapiens) (UniProt Q9H339)
T1 sequence (whole entry): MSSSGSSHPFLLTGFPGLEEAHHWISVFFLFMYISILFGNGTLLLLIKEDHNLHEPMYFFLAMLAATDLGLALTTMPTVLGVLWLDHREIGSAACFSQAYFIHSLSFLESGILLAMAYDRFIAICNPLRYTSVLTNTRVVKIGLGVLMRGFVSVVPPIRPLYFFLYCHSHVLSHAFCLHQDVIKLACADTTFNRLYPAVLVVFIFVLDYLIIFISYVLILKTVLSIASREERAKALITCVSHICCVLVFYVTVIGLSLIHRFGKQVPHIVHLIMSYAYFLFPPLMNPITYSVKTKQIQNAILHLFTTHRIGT
Procedure, shortened: (§1)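 Transient luciferase assays in mammalian cell lines were common, though methods varied by source. The values come from published papers and their supplementary material, with extra details from the original authors when needed. Responsive refers to a measured signal the original authors judged statistically different from baseline, and non-responsive (inactive) to the remainder.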

OR51E1 (Homo sapiens) = target: T2, OR51E1 (Homo sapiens) (UniProt Q8TCB6)
T2 sequence (whole entry): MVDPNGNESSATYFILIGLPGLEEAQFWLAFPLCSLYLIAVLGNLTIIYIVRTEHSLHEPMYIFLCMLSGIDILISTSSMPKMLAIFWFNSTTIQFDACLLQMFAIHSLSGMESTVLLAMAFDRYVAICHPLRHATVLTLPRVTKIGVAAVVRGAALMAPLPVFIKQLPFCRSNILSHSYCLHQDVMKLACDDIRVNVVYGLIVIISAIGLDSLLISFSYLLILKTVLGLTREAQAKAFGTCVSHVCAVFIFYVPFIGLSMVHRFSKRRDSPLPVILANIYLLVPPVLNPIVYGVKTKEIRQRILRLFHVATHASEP
Procedure, shortened: as §1

OR51E2 (Homo sapiens) = target: T3, OR51E2 (Homo sapiens) (UniProt Q9H255)
T3 sequence (whole entry): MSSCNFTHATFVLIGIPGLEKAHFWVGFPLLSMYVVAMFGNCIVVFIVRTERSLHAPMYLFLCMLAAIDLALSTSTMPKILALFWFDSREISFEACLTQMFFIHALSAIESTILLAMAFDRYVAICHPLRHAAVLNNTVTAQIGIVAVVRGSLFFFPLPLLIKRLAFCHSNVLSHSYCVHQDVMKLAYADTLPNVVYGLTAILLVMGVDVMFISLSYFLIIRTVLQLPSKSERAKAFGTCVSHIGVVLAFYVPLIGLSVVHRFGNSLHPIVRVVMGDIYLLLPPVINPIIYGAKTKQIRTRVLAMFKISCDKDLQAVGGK
Procedure, shortened: as §1
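Note: active if original authors judged signal statistically different from baseline.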

## CCCC(=O)CC
OR51B5 (Homo sapiens)
  odorant receptor agonist call: inactive

## O=C([O-])c1ccccc1.[H+]
OR51E1 (Homo sapiens)
  odorant receptor agonist call: inactive

## CCCC(C)C(=O)O (stereo not given)
OR51E1 (Homo sapiens)
  odorant receptor agonist call: active

## CC(C)=CCCC(C)=CCCC(C)=CCO
OR51B5 (Homo sapiens)
  odorant receptor agonist call: active

## Cc1cnc(C)cn1
OR51B5 (Homo sapiens)
  odorant receptor agonist call: inactive

## CCCCCCCCCCCCCC(=O)O
OR51B5 (Homo sapiens)
  odorant receptor agonist call: inactive
OR51E1 (Homo sapiens)
  odorant receptor agonist call: inactive

## O=C([O-])CC(O)(CC(=O)O)C(=O)[O-].[H+].[H+]
OR51E1 (Homo sapiens)
  odorant receptor agonist call: inactive

## CCC(=O)O
OR51B5 (Homo sapiens)
  odorant receptor agonist call: inactive
OR51E1 (Homo sapiens)
  odorant receptor agonist call: inactive
OR51E2 (Homo sapiens)
  odorant receptor agonist call: active

## CCCCC(=O)CC
OR51E1 (Homo sapiens)
  odorant receptor agonist call: inactive
OR51E2 (Homo sapiens)
  odorant receptor agonist call: inactive

## CCCCCCC(=O)[O-].[H+]
OR51B5 (Homo sapiens)
  odorant receptor agonist call: inactive
OR51E1 (Homo sapiens)
  odorant receptor agonist call: inactive
OR51E2 (Homo sapiens)
  odorant receptor agonist call: inactive

## CCCCCCCCO
OR51B5 (Homo sapiens)
  odorant receptor agonist call: inactive
OR51E1 (Homo sapiens)
  odorant receptor agonist call: inactive
OR51E2 (Homo sapiens)
  odorant receptor agonist call: inactive

## CCCCCCCC(=O)OC
OR51B5 (Homo sapiens)
  odorant receptor agonist call: inactive

## C=C1CCC2CC1C2(C)C (stereo not given)
OR51B5 (Homo sapiens)
  odorant receptor agonist call: inactive

## CCCCCCCCCCCCCC(=O)OC
OR51B5 (Homo sapiens)
  odorant receptor agonist call: inactive

## CCCCCCCCCCCC(=O)OCC
OR51B5 (Homo sapiens)
  odorant receptor agonist call: inactive

## CCCCCCCCCCCCCCCCCC(=O)[O-].[H+]
OR51B5 (Homo sapiens)
  odorant receptor agonist call: inactive

## COc1ccc2[nH]cc(CCNC(C)=O)c2c1
OR51B5 (Homo sapiens)
  odorant receptor agonist call: inactive

## CCCC(C)=O
OR51E1 (Homo sapiens)
  odorant receptor agonist call: inactive
OR51E2 (Homo sapiens)
  odorant receptor agonist call: inactive

## CCCCCCCC(=O)[O-].[H+]
OR51B5 (Homo sapiens)
  odorant receptor agonist call: inactive
OR51E1 (Homo sapiens)
  odorant receptor agonist call: inactive
OR51E2 (Homo sapiens)
  odorant receptor agonist call: inactive
